# According to ChEMBL document CHEMBL1759910, “Imidazopyridine CB2 agonists: optimization of CB2/CB1 selectivity and implications for in vivo analgesic efficacy” (Bioorg Med Chem Lett, 2011):
# Calls of active or inactive are those of the source.
# Key:
# [1] = molecular target: T1, Cannabinoid receptor 2 (Homo sapiens, UniProt P34972); assay: Agonist activity at human CB2 receptor expressed in CHO-K1 cells assessed as inhibition of forskolin-stimulated cAMP level; type: functional, cell-based
# Summary of the method: (§1)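 Receptor (human or rat CB1 or CB2) expressed in CHO-K1 cells, 1000 cells per well, added to compound and incubated at room temperature for 15 min. Read-out is IC50 with Emax.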
# [2] = molecular target: T2, Cannabinoid receptor 1 (Homo sapiens, UniProt P21554); assay: Agonist activity at human CB1 receptor expressed in CHO-K1 cells assessed as inhibition of forskolin-stimulated cAMP level; type: functional, cell-based; summary of the method: as §1
# T2 sequence (P21554 whole entry): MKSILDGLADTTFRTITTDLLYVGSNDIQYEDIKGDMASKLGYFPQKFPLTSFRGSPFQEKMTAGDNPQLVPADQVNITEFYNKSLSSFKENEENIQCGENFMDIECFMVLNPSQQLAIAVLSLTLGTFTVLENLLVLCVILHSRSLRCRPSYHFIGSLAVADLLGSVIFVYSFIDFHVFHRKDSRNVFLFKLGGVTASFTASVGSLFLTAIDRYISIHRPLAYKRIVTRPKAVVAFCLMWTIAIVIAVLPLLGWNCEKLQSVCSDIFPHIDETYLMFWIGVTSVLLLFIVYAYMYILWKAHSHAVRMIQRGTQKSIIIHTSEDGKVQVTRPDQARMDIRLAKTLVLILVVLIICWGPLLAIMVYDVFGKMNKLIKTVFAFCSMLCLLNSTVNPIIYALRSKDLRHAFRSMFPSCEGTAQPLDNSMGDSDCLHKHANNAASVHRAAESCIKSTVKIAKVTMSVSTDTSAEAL
# [3] = Plasma protein binding in rat assessed as fraction unbound; type: ADME, cell-free
# Summary of the method: (§2)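 Free fraction in rat plasma measured by ultrafiltration or equilibrium dialysis after incubation with rat plasma.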
# [4] = molecular target: T1, Cannabinoid receptor 2; assay: Agonist activity at human CB2 receptor expressed in CHO-K1 cells assessed as inhibition of forskolin-stimulated cAMP level relative to control; type: functional, cell-based; summary of the method: as §1
# [5] = molecular target: T2, Cannabinoid receptor 1; assay: Agonist activity at human CB1 receptor expressed in CHO-K1 cells assessed as inhibition of forskolin-stimulated cAMP level relative to control; type: functional, cell-based; summary of the method: as §1
# [6] = molecular target: T1, Cannabinoid receptor 2; assay: Binding affinity to human CB2 receptor
# [7] = molecular target: T2, Cannabinoid receptor 1; assay: Binding affinity to human CB1 receptor
# [8] = Drug level in brain of Lewis rat complete Freund's adjuvant-induced hyperalgesia at 100 mg/kg, po and sc at 60 mins; type: ADME, organism-based; parameters: dose 100 mg/kg, route oral; details: read-out: Drug uptake
# Summary of the method: (§3)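 Rats with CFA-induced hyperalgesia dosed orally or subcutaneously at 100 mpk. Naproxen 20 mg/kg and vehicle served as controls. Paw withdrawal threshold read at baseline, after CFA, and post-dose (30, 60 or 120 min). Plasma, brain and CSF drug levels measured at the 60 or 120 min post-dose timepoint.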
# [9] = Drug level in cerebrospinal fluid of Lewis rat complete Freund's adjuvant-induced hyperalgesia model at 100 mg/kg, po and sc at 60 mins; type: ADME, organism-based; parameters: dose 100 mg/kg, route oral; details: read-out: Drug uptake; summary of the method: as §3
# [10] = molecular target: T3, Cannabinoid receptor 2 (Rattus norvegicus, UniProt Q9QZN9); assay: Agonist activity at rat CB2 receptor expressed in CHO-K1 cells assessed as inhibition of forskolin-stimulated cAMP level; type: functional, cell-based; summary of the method: as §1
# T3 sequence (Q9QZN9 whole entry): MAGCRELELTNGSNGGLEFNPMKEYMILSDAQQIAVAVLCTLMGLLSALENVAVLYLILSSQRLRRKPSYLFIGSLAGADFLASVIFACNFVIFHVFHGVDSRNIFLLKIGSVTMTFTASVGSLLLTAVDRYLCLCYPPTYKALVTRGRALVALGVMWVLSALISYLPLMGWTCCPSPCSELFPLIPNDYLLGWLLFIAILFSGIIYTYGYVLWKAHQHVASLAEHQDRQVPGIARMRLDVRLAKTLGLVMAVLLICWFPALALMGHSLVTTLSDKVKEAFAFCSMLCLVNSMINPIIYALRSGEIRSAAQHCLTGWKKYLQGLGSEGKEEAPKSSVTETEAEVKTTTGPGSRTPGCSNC
# [11] = system: Rattus norvegicus; assay: Neurotoxicity in rat assessed as impairment of motor co-ordination at 100 mg/kg, po by rotarod method; type: toxicity, organism-based; parameters: dose 100 mg/kg, route oral; details: in vivo
# [12] = molecular target: Cannabinoid receptor 1 (Rattus norvegicus, UniProt P20272); assay: Agonist activity at rat CB1 receptor expressed in CHO-K1 cells assessed as inhibition of forskolin-stimulated cAMP level; type: functional, cell-based; summary of the method: as §1
# Chain of Cannabinoid receptor 1 (Rattus norvegicus, UniProt P20272) (P20272 whole entry): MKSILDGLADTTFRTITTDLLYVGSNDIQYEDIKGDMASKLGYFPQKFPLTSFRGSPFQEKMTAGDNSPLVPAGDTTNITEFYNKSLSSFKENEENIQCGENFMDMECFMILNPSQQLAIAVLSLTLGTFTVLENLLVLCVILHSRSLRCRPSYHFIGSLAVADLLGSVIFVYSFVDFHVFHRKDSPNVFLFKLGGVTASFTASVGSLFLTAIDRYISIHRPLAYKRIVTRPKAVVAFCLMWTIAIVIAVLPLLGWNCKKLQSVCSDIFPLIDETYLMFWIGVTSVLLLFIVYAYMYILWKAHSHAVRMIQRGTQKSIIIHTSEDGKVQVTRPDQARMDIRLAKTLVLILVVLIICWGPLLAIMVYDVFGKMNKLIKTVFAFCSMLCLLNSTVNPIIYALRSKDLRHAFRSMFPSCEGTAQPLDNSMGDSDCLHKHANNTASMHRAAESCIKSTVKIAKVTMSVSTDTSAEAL
# [13] = molecular target: Cannabinoid receptor 1 (Rattus norvegicus) (UniProt P20272); assay: Agonist activity at rat CB1 receptor expressed in CHO-K1 cells assessed as inhibition of forskolin-stimulated cAMP level relative to control; type: functional, cell-based; summary of the method: as §1
# Chain of Cannabinoid receptor 1 (Rattus norvegicus) (P20272 whole entry): as above
# [14] = system: Rattus norvegicus; assay: Analgesic activity in Lewis rat complete Freund's adjuvant-induced hyperalgesia model assessed as reversal in paw withdrawal threshold at 100 mg/kg, po and sc; type: functional, organism-based; parameters: dose 100 mg/kg; summary of the method: as §3
# [15] = Plasma protein binding in rat; type: ADME, cell-free; details: read-out: PPB (converted); summary of the method: as §2
# [16] = molecular target: T4, Cannabinoid receptor 2 (Rattus norvegicus) (UniProt Q9QZN9); assay: Agonist activity at rat CB2 receptor expressed in CHO-K1 cells assessed as inhibition of forskolin-stimulated cAMP level relative to control; type: functional, cell-based; summary of the method: as §1
# T4 sequence (whole entry): T3 sequence (Q9QZN9 whole entry)
# [17] = Plasma concentration in Lewis rat complete Freund's adjuvant-induced hyperalgesia model at 100 mg/kg, po and sc at 60 mins; type: ADME, organism-based; parameters: dose 100 mg/kg, route oral; summary of the method: as §3
# [18] = Drug level in cerebrospinal fluid of Lewis rat complete Freund's adjuvant-induced hyperalgesia model at 100 mg/kg, po and sc at 120 mins; type: ADME, organism-based; parameters: dose 100 mg/kg, route oral; details: read-out: Drug uptake; summary of the method: as §3
# [19] = Plasma concentration in Lewis rat complete Freund's adjuvant-induced hyperalgesia model at 100 mg/kg, po and sc at 120 mins; type: ADME, organism-based; parameters: dose 100 mg/kg, route oral; summary of the method: as §3
# [20] = Drug level in brain of Lewis rat complete Freund's adjuvant-induced hyperalgesia model at 100 mg/kg, po and sc at 120 mins; type: ADME, organism-based; parameters: dose 100 mg/kg, route oral; details: read-out: Drug uptake; summary of the method: as §3
# T1 sequence (P34972 whole entry): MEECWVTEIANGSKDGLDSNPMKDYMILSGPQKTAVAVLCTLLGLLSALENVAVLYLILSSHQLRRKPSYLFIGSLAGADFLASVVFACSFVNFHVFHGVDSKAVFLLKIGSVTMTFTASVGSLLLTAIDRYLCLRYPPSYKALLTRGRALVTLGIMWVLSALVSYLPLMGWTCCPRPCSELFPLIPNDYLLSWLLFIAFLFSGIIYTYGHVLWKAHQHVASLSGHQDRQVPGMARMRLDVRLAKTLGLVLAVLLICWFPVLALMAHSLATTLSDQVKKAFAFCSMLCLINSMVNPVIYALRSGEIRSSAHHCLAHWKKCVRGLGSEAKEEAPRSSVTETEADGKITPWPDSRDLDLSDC
Compound,IC50 [1] [nM],IC50 [2] [nM],fraction unbound [3],Emax [4] [%],Emax [5] [%],also measured
O=C(NC(c1cccnc1)C(F)(F)F)c1nc(N2CCOCC2)c2cnccn12 (stereo not given),69,> 17000,0.25,98,–,–
O=C(NC(c1ccncc1)c1ccc(F)cc1)c1nc(N2CCC(F)(F)C2)c2cnccn12 (stereo not given),92,> 17000,0.03,96,–,–
CC(C)(C)CNC(=O)c1nc(C2CC2)n2ccccc12,21,> 17000,0.05,97,–,–
O=C(NCC1(CO)CCCC1)c1nc(CN2CCC(F)(F)CC2)n2ccccc12,3,68,–,88,99,–
O=C(c1cccc(Cl)c1Cl)c1nc(CN2CCC(F)(F)CC2)c2ccccn12,0.3,90,–,110,101,–
O=C(NC(C1CC1)C1CC1)c1nc(C2CC2)n2ccccc12,7,> 17000,0.03,99,–,–
C[C@@H](NC(=O)c1nc(N2CCC(F)(F)CC2)c2cnccn12)C(C)(C)C,36,> 17000,0.06,99,–,–
COc1ccc2c(c1)c(CCN1CCOCC1)c(C)n2C(=O)c1cccc(Cl)c1Cl,–,–,–,–,–,Ki [6]: 10 nM; Ki [7]: 2000 nM
O=C(N[C@H](c1ccccn1)C(F)(F)F)c1nc(N2CCOCC2)c2cnccn12,139,> 17000,0.18,94,–,–
O=C(N[C@H](c1ccccn1)C(F)(F)F)c1nc(N2CCOCC2)n2ccccc12,21,705,0.1,97,55,–
O=C(Nc1cccc(C(F)(F)F)n1)c1nc(CN2CCS(=O)(=O)CC2)c2ccccn12,44,12700,0.11,80,54,–
O=C(c1cccc(Cl)c1Cl)c1nc(CN2CCOCC2)c2ccccn12,5,2560,0.24,94,66,concentration at 1 h [8]: 5400 nM; concentration at 1 h [9]: 110 nM; IC50 [10]: 11 nM; Activity [11]: Toxic; IC50 [12]: 1070 nM; Emax [13]: 104%; Activity [14]: Dose-dependent effect; fraction unbound [15]: 0.24; Emax [16]: 87%; concentration at 1 h [17]: 4500 nM
O=C(Nc1cccc(C(F)(F)F)n1)c1nc(CN2CCC(F)(F)CC2)c2ccccn12,1.7,347,–,98,100,–
O=C(c1cccc(F)c1C(F)(F)F)c1nc(CN2CCOCC2)c2ccccn12,0.7,2230,0.03,98,97,–
O=C(NCC1(CO)CCCC1)c1nc(N2CCOCC2)n2ccccc12,33,> 17000,0.16,99,–,IC50 [10]: 58 nM; concentration at 2 h [18]: 300 nM; IC50 [12]: > 17000 nM; concentration at 2 h [19]: 4300 nM; Activity [14]: inactive; concentration at 2 h [20]: 1300 nM; fraction unbound [15]: 0.16; Emax [16]: 87%
